High-throughput results: PubChem, several laboratories
L major viab: Leishmania major promastigote growth inhibition, primary screen. Leishmania major promastigotes, resazurin fluorescence viability. inhibition, % at 10 µM. 200,000 tested, 9% active; in the data active = inhibition above about 50%;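 note: promastigotes grown with compound for 44 hours at 28 °C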
CHOP inh: inhibitors of CHOP promoter induction, primary screen, cell-based, unfolded protein response, luciferase reporter; CHO-K1 CHOP-promoter luciferase, tunicamycin-induced, 15-18 h; inhibition, % at 10 µM; 220,000 tested, 3.8% active; AID 2732, 2010;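 active = compounds that reduced the stress-induced luciferase reporter signal by more than about 70% of percent inhibition, limit read from the data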;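 note: 0% = tunicamycin plus vehicle and 100% = wells without tunicamycin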
Dynein transport: inhibitors of GR-EGFP nuclear translocation, primary screen, dynein cargo transport inhibitor project, imaging, high-content, 3617.4 mouse cells. 220,000 tested, 0.47% active. z-score, hits read low. test concentration mostly 20 µM; stimulated with dexamethasone, 1 µM; active compounds read low;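 active = plate z-score of nuclear minus cytoplasmic receptor signal below a set negative limit, without overly bright fluorescence or cell loss, cut at about -3.5 in these data, passing the limit was not always enough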;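 note: z-score of nuclear minus cytoplasmic ring GR-EGFP intensity difference per well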
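Medium: Induction medium lacking tetracycline, stripped serum | Probe or stimulus: 1.0 µM final dexamethasone stimulus | Schedule: 48 h induction, then 1 h compound, then 30 min agonist, 37 °C | Signal: Automated 10x imaging of fixed Hoechst-stained cells | Evaluation: Per-cell GR-EGFP intensity, nucleus versus surrounding cytoplasmic ring, well-averaged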
b-catenin transl: modulators of beta-catenin nuclear translocation, primary screen, imaging, HeLa cells, immunofluorescence, high-content; AID 1665, 2009; nuclear translocation activity, % at 5 µM; 190,000 tested, 0.3% active;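 active = nuclear translocation activity above 50% at 5 µM, with a well cell count of 50 or more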;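 note: per-cell ratio of nuclear to cytoplasmic median beta-catenin stain intensity; plate controls were DMSO negative control for no effect and GSK-3 inhibitor IX positive control for full effect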
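Test system: human HeLa cell line; Doses: 5 µM primary, 0.02–20 µM confirmation; Incubation: 24 h compound exposure, 37°C; Detection: beta-catenin immunofluorescence imaging with DAPI; Read-out: beta-catenin nuclear/cytoplasmic ratio, % activation.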
MT stabilizer: microtubule stabilizers in HeLa cells, primary screen, imaging, high-content imaging; % tubulin-high responders, % at 10 µM; HeLa tubulin immunostaining HCS, 24 h; share of cells brighter than vehicle mean+2SD; 200,000 tested, 0.83% active;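 active = plate Z-score above 3 for both tubulin-high and condensed-nucleus cell shares, with cell loss under 80%, at 10 µM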;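 note: anti alpha tubulin signal scored within the nucleus-defined area of each cell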
Autophagy HCS: autophagy modulators in MEF cells, primary screen, imaging, high-content, MEF GFP-LC3. 190,000 tested, 0.98% active. AID 463193, 2010. MEF GFP-LC3 puncta imaging; test concentration mostly 10 µM. calls only at 10 µM (by protocol);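 active = percentage of spot-positive cells more than 3 SD above its plate mean, without a fluorescence outlier flag or 80% toxicity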;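 note: spot-positive cell cutoff set from DMSO-treated cells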
* hit, by the source's call; i = inactive; . = no result given; + = active, no number. A selection: hits, their analogues and other compounds. The true share with any hit is near 12%.

SMILES | L major viab | CHOP inh | Dynein transport | b-catenin transl | MT stabilizer | Autophagy HCS
COc1ccc(N2CCN(C(=O)c3ccc(C)cc3)CC2)c([N+](=O)[O-])c1 | 54* | 41 | -0.18 | 2 | 6 | i
Cc1ccccc1-n1nc(C)c2cc(C(=O)NCc3cccnc3)sc21 | 69* | 40 | 0.044 | -1 | 6 | i
COc1ccc(OC)c(/C=C2\SC(=S)N(C(C(=O)O)c3ccccc3)C2=O)c1 (centres undefined) | . | -4 | 3.4 | -1 | . | .
COc1cnc(-c2ccccn2)nc1Sc1ccccc1 | 100* | -6 | 0.058 | 0 | 2 | i
N=C1S/C(=C\c2ccc(O)cc2)C(=O)N1c1ccc(F)cc1 | 24 | 83* | -0.86 | 0 | 3 | i
Cc1oc(C)c2c(=O)ccc3c(c12)OC(N)=C(C#N)C3c1ccccc1Cl (centres undefined) | 11 | 81* | -0.99 | . | 6 | i
Cc1c(Cl)cccc1NC(=S)NC1CC1 | 82* | -19 | 2.7 | . | 3 | i
CC(=O)C1=C(c2ccccc2)NC(=O)NC1c1ccccc1OCC(=O)Nc1ccccc1 (centres undefined) | 0 | 72* | -0.59 | . | 1 | i
CC(=O)Oc1ccc(-c2ccc(C(=O)Nc3cccc(S(=O)(=O)N4CCOCC4)c3)cc2)cc1 | 15 | 17 | -0.18 | 0 | 10 | i
CN(C)c1cc(-c2ccccc2)nc(N)n1 | 38 | -39 | -0.24 | . | 13* | i
Oc1ccc(/C=N/Nc2ccnc3cc(Cl)ccc23)c(O)c1 | . | 90* | -0.11 | -1 | . | .
CCNC(=S)N1CCN(c2cccc(C(F)(F)F)c2)CC1 | 36 | -1 | 1.3 | 0 | 2 | i
O=C(NC1CCCC1)C1CCCN1C(=O)Oc1ccccc1 (centres undefined) | -5 | 11 | -0.33 | 0 | 2 | i
Cc1[nH][nH]c(=O)c1C(c1ccc(-c2cccc(Cl)c2)o1)c1c(C)[nH][nH]c1=O | . | -24 | -0.025 | -1 | . | .
O=C(COc1ccc2ccccc2c1CN1CCOCC1)N1CCc2ccccc21 | 60* | 5 | -0.68 | -2 | 2 | i
COCCNC(=S)N(C)C1(c2ccccc2Cl)CCCCC1=O (centres undefined) | 9 | 4 | 1.2 | -3 | 4 | i
O=C(NC1CCCCC1)C(c1cccs1)N(Cc1cccs1)C(=O)c1cccs1 (centres undefined) | 99* | 19 | 1.8 | 1 | 3 | i
CC(C)(C)C(=O)NNC(=O)c1cc2sccc2s1 | . | 5 | 0.18 | -2 | . | .
CNC(=O)C1=C(C)Nc2nc3ccccc3n2C1c1ccc(F)cc1 (centres undefined) | . | 1 | 0.088 | 0 | . | .
Cc1cccc(C)c1OCC(=O)N=Nc1c(O)[nH]c2ccc(Br)cc12 | 14 | -10 | 0.19 | -1 | 1 | i
CN1CC(=O)N(CCOc2ccccc2)C1=O | -5 | 46 | 0.96 | -1 | 4 | i
Cc1ccc(S(=O)(=O)Nc2nc3ccccc3nc2Nc2cccc(S(=O)(=O)N3CCCC3)c2)cc1 | 17 | 31 | 0.55 | 0 | 4 | i
O=C(CNC(=O)c1ccccc1O)N/N=C/c1cc(Br)ccc1OC(=O)/C=C/c1ccco1 | 68* | 9 | -0.37 | 0 | 1 | i
CCN(CC)S(=O)(=O)c1ccc(N=Cc2c(C)c(C#N)c(=O)n(C)c2O)cc1 | -5 | 1 | -0.15 | -1 | 6 | i
O=C(COc1cccc2c1CCN(Cc1ccccc1F)C2=O)N1CCCCC1 | 11 | 16 | 3.3 | 0 | 1 | i
SMILES | L major viab | CHOP inh | Dynein transport | b-catenin transl | MT stabilizer | Autophagy HCS
COc1ccc(NC(=O)C2CC(=O)n3cnnc3S2)cc1 (centres undefined) | 98* | -4 | 0.31 | -5 | 2 | i
Cc1ccc2c(c1)S/C(=C/c1ccc[n+](C)c1)N2CCO | 70* | -27 | -0.63 | . | 4 | i
O=C(Oc1ccc2ccccc2c1)c1cncc(Br)c1 | -6 | 94* | 1.7 | . | 2 | i
COc1ccc(C(NC(=O)CC(C)C)NC(=O)CC(C)C)cc1OC | -6 | 6 | 0.13 | -2 | 3 | i
CCN(CC(=O)Nc1cccc(C(C)=O)c1)S(=O)(=O)c1ccccc1 | -4 | 22 | 0.032 | -1 | 4 | i
CCCC(=O)Nc1ccccc1Sc1ncnc2scc(-c3ccccc3)c12 | 55* | 40 | -0.59 | . | 2 | i
CN(Cc1nc(-c2cnccn2)no1)Cc1n[nH]c2c1CCCC2 | -5 | 1 | 1.4 | 3 | 1 | i
O=C(O)c1ccc(NC(=S)Nc2ccccc2)cc1 | 91* | 0 | 2.1 | -1 | 3 | i
Cc1ccc(N=Cc2ccc(N(C)C)cc2)cc1 | -2 | -5 | 0.35 | -1 | 3 | i
Cc1nn(C)cc1C(C(=O)NC1CCCCC1)N(C(=O)Cc1cccs1)c1ccc(F)cc1 (centres undefined) | 70* | -32 | 2.3 | . | 3 | i
O=C(Nc1ccc(NC(=O)c2sc3ccccc3c2Cl)cc1Cl)c1ccco1 | 5 | -20 | 0.14 | 3 | 2 | i
O=C(CCN1CCOCC1)c1ccc2c(c1)OCCO2 | 100* | -62 | -1.1 | -1 | 3 | i
Cc1ccc(C2C(C#N)=C(N)Oc3c2sc2ccccc32)o1 (centres undefined) | 45 | 39 | -1.8 | 17 | 4 | i
Cc1ccc(CN2CCN(Cc3ccc(-n4cccn4)cc3C)CC2CCO)cc1 (centres undefined) | 21 | 18 | -0.37 | 0 | 4 | i
FC(F)(F)c1nnc(-c2ccccc2)nc1N1CCCC1 | 2 | 49 | 0.077 | -4 | 3 | i
CC(C)(C)c1ccc(-c2c(C#N)c(N)nc3c2CCCC3)s1 | 9 | 9 | -0.51 | 0 | 2 | i
CCOC(=O)C1C(=O)CC(C)(O)C(C(=O)OCC)C1c1ccc([N+](=O)[O-])cc1 (centres undefined) | . | -6 | 0.38 | 1 | . | .
CCN(C(=O)CSc1nnc(C)n1Cc1ccccc1)C1CCS(=O)(=O)C1 (centres undefined) | -2 | -12 | -0.42 | 0 | 9 | +
Cc1ccc(C(=O)NC(=S)N2CCN(c3ccc([N+](=O)[O-])cc3)CC2)cc1 | -8 | 57 | -0.68 | 1 | 2 | i
O=C(N/N=C/c1cccs1)c1cc(-c2ccncc2)nc2ccccc12 | 14 | 4 | -0.26 | 61* | 5 | i
CCOc1ccc2c3c(c(=O)oc2c1OCC)CCCC3 | 6 | 20 | 0.39 | 2 | 4 | i
CC(C)c1ccc(-c2nn(-c3ccccc3)cc2C2C(C#N)=C(N)OC3=C2C(=O)CC(C)(C)C3)cc1 (centres undefined) | 77* | 36 | -0.15 | . | 2 | i
Cc1cc(C(=O)COC(=O)c2ccc[nH]c2=O)c(C)n1C1CC1 | -5 | 3 | -0.45 | -3 | 2 | i
